Laboratory results from PubChem BioAssay AID624466 (The Scripps Research Institute Molecular Screening Center, 2012).
Among all 360,000 compounds or so, about 5,400 (1.5%) were called active. The list comes from a sample in which actives are over-represented; it also holds similar structures and randomly drawn compounds. Values without a mark were called inactive.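 The calls were made as follows: active = inhibition above a per-plate cutoff, the mean inhibition of test compounds on that plate plus 3 SD (cut at about 49% in these data); inactive = the rest.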

biological target: Trace amine-associated receptor 1 (Homo sapiens) (UniProt Q96RJ0); experiment: human TAAR1 antagonists, primary screen, Fluo-8 calcium fluorescence, CHO RD-HGA16 cells (AID 624466); conditions: CHO RD-HGA16 TAAR1, Fluo-8 calcium fluorescence, antagonist; at 3 µM; stronger effect = higher value;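 also: 0% = DMSO plus EC80 beta-PEA response and 100% = DMSO alone without agonist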
Summary of the method: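 Material: RD-HGA16 CHO cells with stable hTAAR1 and Gα16; Dosing: single nominal final test compound concentration of 3 µM; Schedule: seeding 17-24 h prior, 75-min 37 °C, 30-min RT dye loading; Detection: kinetic Fluo-8 calcium fluorescence measurement; Measure: % inhibition from peak post-agonist over basal fluorescence ratio; Benchmarks: vehicle and agonist controls.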

Sequence of Trace amine-associated receptor 1 (Homo sapiens) (Q96RJ0 whole entry, looked up): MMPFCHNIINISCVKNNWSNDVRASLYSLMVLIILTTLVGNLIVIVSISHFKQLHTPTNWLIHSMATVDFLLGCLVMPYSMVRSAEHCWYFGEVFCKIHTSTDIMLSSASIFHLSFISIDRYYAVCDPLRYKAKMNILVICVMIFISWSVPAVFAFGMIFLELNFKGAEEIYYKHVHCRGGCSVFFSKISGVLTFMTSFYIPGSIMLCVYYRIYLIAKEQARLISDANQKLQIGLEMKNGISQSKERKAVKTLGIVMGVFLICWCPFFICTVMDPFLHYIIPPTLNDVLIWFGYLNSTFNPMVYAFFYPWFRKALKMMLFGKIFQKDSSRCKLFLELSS

Compound	inhibition
O=C(C(=O)N1CCC(CNC(=O)c2cccnc2Cl)CC1)c1cccs1	-12.2%
CCCCCCc1cc2cc(-c3nnc(-c4cccc(OC)c4)o3)c(=O)oc2cc1O	15.5%
CCCCN(C(=O)c1cccc(N2C(=O)c3ccccc3C2=O)c1)c1c(N)n(CCCC)c(=O)[nH]c1=O	5.52%
CCOC(=O)[C@]12CCC=C1N(Cc1cccc3ccccc13)C(=O)[C@H](CC(=O)NCc1cccc(C(F)(F)F)c1)C2	-4.64%
COc1ccccc1NC(=O)COC(=O)c1ccccc1SCC(=O)N1CCCC1	-8.15%
O=C(NCCN1C(=O)S/C(=C\c2cccnc2)C1=O)c1cccc(OC(F)F)c1	7.53%
COCCNC(=S)N(C)[C@H]1C[C@H]2c3[nH]c4ccccc4c3CCN2C[C@H]1[C@H](C)O	-4.21%
OC(COc1ccccc1)CN1CCN(c2cccc(Cl)c2)CC1 (stereo not given)	-33.9%
COc1ccc(C(=O)NCC[N+](C)(C)C)cc1	-19.6%
C[C@H](NC(=O)c1nc[nH]c1C(=O)NCC(=O)OC(C)(C)C)C(=O)OCc1ccccc1	60.9% (active)
O=S(=O)(NCc1ccco1)c1cnc(Cl)c(Cl)c1	-4.49%
CSCCC(NC(=O)COc1ccccc1)C(=O)Nc1ccc(C)cc1 (stereo not given)	-10.3%
CCC(c1nnnn1Cc1ccco1)N(Cc1cc2cc(OC)ccc2[nH]c1=O)C1CCCCC1 (stereo not given)	-35.8%
CCCc1nc2ccccc2n1C(C)C(=O)NC(C)(C)C (stereo not given)	-0.35%
COc1ccc(NC(=O)COC(=O)Cn2c(C)nc3ccccc32)cc1OC	13.9%
CCOc1ccccc1C(=O)N1CCC[C@@H]1C(=O)N1CCC[C@H]1C(=O)NCc1ccccc1	-5.66%
Cc1ccc2cc(C)c(N3CCN(c4ccc(F)cc4)CC3)nc2c1	-19.1%
O=C(NCc1ccc2c(c1)OCO2)c1c(-c2ccsc2)sc2ccccc12	77.1% (active)
Nc1nc(CC(=O)CSc2ccc(Cl)cc2)nc(Nc2ccc(F)cc2)n1	-2.27%
COc1ccc(N/N=C2/CCCCC2=O)cc1	-11.3%
O=C(NN=Cc1ccc2c(c1)CCC2)c1ccccc1O	10.7%
Nc1nc2c(Br)ccc(Br)c2cc1C(=O)NCCc1ccccc1	-14%

Compound	inhibition
COc1ccc(C(=O)Nc2nc(-c3ccc(S(=O)(=O)N4CCOCC4)cc3)cs2)cc1	60.4% (active)
COc1ccc(OC)c2[nH]c(=O)c(CCNC(=O)C(=O)c3c[nH]c4ccccc34)cc12	64.7% (active)
COC(=O)[C@@]12C[C@@H](CC(=O)N3CCC(c4ccccc4)CC3)C(=O)N(Cc3ccccc3)C1=CCC(C)(C)C2	-13.1%
CC(=O)C12CC(C)=C(C)CC1CC1C3CCC4=CC(=O)CCC4(C)C3CCC12C (stereo not given)	-34.7%
O=C(NCCN1CCOCC1)C1CCN(S(=O)(=O)c2ccccc2)CC1	1.73%
COc1ccc(Cl)cc1NC(=O)CN(C)C(=O)c1ccc2n[nH]nc2c1	-6.92%
O=[N+]([O-])c1cc([N+](=O)[O-])c2cccnc2c1O	2.43%
S=C(NCCc1ccccc1)N1CCn2cccc2C1c1ccncc1 (stereo not given)	76.5% (active)
COc1ccccc1CCn1cnc(-c2ccccc2)c1C(C)C	20%
NS(=O)(=O)c1ccc(NC(=O)COC(=O)c2c3c(nc4ccccc24)/C(=C\c2ccc4c(c2)OCO4)CCC3)cc1	6.15%
COc1cc(NC(=O)COc2ccccc2Cl)ccc1NC(=O)C(C)C	-12.5%
CC(C)[C@@H](C)/C=C/[C@@H](C)[C@H]1CC[C@@H]2[C@]1(C)CCC1[C@]23C=C[C@]2(C[C@@H](O)CC[C@]12C)N(c1ccc([N+](=O)[O-])cn1)O3 (stereo not given in full)	-12%
Fc1ccc(NC(=S)N2CCc3[nH]c4ccccc4c3C2)cc1	60.8% (active)
CSc1ncnc2c1ncn2CCCNCC1CCCCC1	-17.2%
CNC(=O)c1[nH]cnc1C(=O)N[C@@H](CC(C)C)C(=O)OCc1ccccc1	23.5%
CCn1c(/C=C/Nc2ccccc2)[n+](CC)c2ccc(C(=O)OCC(F)(F)F)cc21	-27.5%
O=C(Nc1ccc(Cl)cc1)c1cccc(OC(=S)N2CCOCC2)c1	-20.4%
CCn1cc(/C=C2/SC(=S)NC2=O)c(C)n1	-4.35%
O=C(N/N=C/c1ccccn1)c1cccc(NC(=O)c2ccc(Cl)cc2)c1	56.6% (active)
CCOC(=O)Cn1c2c(n(-c3ccc(F)cc3)c1=O)C=C(c1ccccc1)[C@@H](C)C(C(=O)N(C)C1CCCCC1)=C2	-25%
COCCn1c(=NC(=O)c2ccccc2[N+](=O)[O-])sc2cc(S(C)(=O)=O)ccc21	-0.74%
NC(Cc1ccccc1)c1csc(Nc2cc(Oc3ccccc3)ncn2)n1 (stereo not given)	49.7% (active)

Compound	inhibition
CCOC(=O)c1cc(-c2ccc(Cl)s2)nc2c1c(C)nn2C	1.4%
Cc1ccc(CC2(C)C(=O)Nc3ccc(OC(F)(F)F)cc32)cc1 (stereo not given)	-5.18%
COc1cccc(N2CCN(CC(=O)Nc3ccnn3C3CCCC3)CC2)c1	10.4%
CN(C(=O)COC(=O)CCCc1c[nH]c2ccccc12)c1c(N)n(Cc2ccccc2)c(=O)[nH]c1=O	2.09%
O=C(NCc1cccc(Cl)c1)C1CCN(c2nnc(N3CCCC3=O)s2)CC1	1.44%
Cc1onc(-c2c(F)cccc2Cl)c1C(=O)Nc1cccc(S(=O)(=O)N2CCCCC2)c1	60.4% (active)
CN(C)S(=O)(=O)c1cccc(NC(=O)COC(=O)C2(c3ccccc3F)CCCC2)c1	62.5% (active)
COC(=O)C(C(=O)OC)c1ccccc1NS(=O)(=O)c1cccc2ccccc12	-21.2%
CN(C)CCCn1c(SCCN2C(=O)c3ccccc3C2=O)nc2ccccc2c1=O	-1.92%
CC[C@@H]1CC2=C(C(=O)OC(C)(C)O2)[C@@H](CC)O1	7.78%
CCCCn1c(SCC(=O)N2CCC(C(=O)OCC)CC2)nc2cc(S(N)(=O)=O)ccc21	-5.42%
Cc1cc2nc3c(=O)[nH]c(=O)nc-3n(C[C@H](O)[C@H](O)[C@H](O)CO)c2cc1C	18.8%
Cc1ccc(C)c(-c2nnc(NC(=O)CS(=O)(=O)c3ccccc3)o2)c1	-13.2%
COc1ccccc1CC1(C)C(=O)Nc2ccc(OC(F)(F)F)cc21 (stereo not given)	-12.2%
CC(C)(C)n1nc(C2CC2)c(Br)c1NC(=O)c1ccccc1F	-16.1%
CCCCn1nnnc1C1(C)CCC(=O)N1Cc1ccc(OC)c(OC)c1 (stereo not given)	-1.16%
Cc1[nH]nc2c1C(c1ccc(Br)cc1)NC2=O (stereo not given)	-19.4%
CCCCNC(=O)CSc1nc2ccc(NC(=O)CSc3nnc(N)s3)cc2s1	14.2%
CCC(C(=O)Nc1ccc(C(C)C)cc1)c1ccccc1 (stereo not given)	83.9% (active)
Nc1nonc1-n1nnc(C(=O)N/N=C/C2CCCCC2)c1-c1ccccc1	-20.6%
C=CCn1c(SCc2cccc(F)c2)nc2cc(C(=O)N3CCC(C(N)=O)CC3)ccc2c1=O	62.7% (active)
O=C(NCc1ccccn1)[C@@H]1CCCN1C(=O)[C@@H]1CCCN1C(=O)c1ccccc1	-3.32%

Compound	inhibition
COC(=O)[C@@]12C[C@@H](CC(=O)NCc3cccc(C(F)(F)F)c3)C(=O)N(Cc3ccco3)C1=CCC(C)(C)C2	-43.8%
CCCCCCCCN1C(=O)[C@@H](CC(=O)NCCCC)C[C@@]2(C(=O)OC)C1=C[C@H](C(C)(C)C)O[C@@H]2C	-28.5%
Cc1ccc(S(=O)(=O)CC(=O)NC(C)c2ccccc2)cc1 (stereo not given)	-14.5%
Cn1c(=O)c2c(ncn2CC(=O)N/N=C/c2cn[nH]c2-c2ccc(F)cc2)n(C)c1=O	2.24%
O=C(NC1CCCC1)C1c2ccccc2OCC(=O)N1Cc1ccccc1 (stereo not given)	-5.5%
CC(=O)Nc1ccc(NC(=O)C2CCCN(S(=O)(=O)c3ccc(Cl)cc3)C2)cc1 (stereo not given)	9.58%
C=C1C(=O)OC2C1CCC(C)=CCCC1(C)OC21 (stereo not given)	-17.7%
CC(C)(C)c1ccc(NC(=O)COC(=O)CCc2nc3ccccc3c(=O)[nH]2)cc1	6.51%
O=C(C(=O)N1CCC(CNS(=O)(=O)Cc2ccccc2)CC1)c1cc2ccccc2o1	-11.1%
Cc1c(C(=O)Nc2ccccc2Cl)oc2ccc(S(=O)(=O)N3CCC4(CC3)OCCO4)cc12	46.8%
Cc1ccc(-c2cc(C(=O)NN)n[nH]2)o1	2.39%
Cn1c(-c2ccc(F)cc2)cnc1SCC(=O)NCc1ccco1	-3.37%
CCN(CC)c1ccc(/C=N/NC(=O)c2cnccn2)c(O)c1	48.9% (active)
O=C(CCc1ccccc1)Nc1cccc(-c2nnc(-c3ccco3)o2)c1	56.8% (active)
Cc1ccc(CNC(=O)CCNS(=O)(=O)c2ccc(Br)s2)cc1	5.04%
CCc1cccc2c3c([nH]c12)C(CC)(CC(=O)O)OCC3 (stereo not given)	-11.8%
Cc1ccc(S(=O)(=O)N[C@H]2CCC[C@@H]2O)cc1	-6.11%
O=C(COC(=O)c1ccccc1SCC(=O)N1CCCC1)Nc1ccccc1OC(F)F	56.5% (active)
Cc1ccc(-c2c(N)nc3ncccn23)cc1	-8.72%
